Compound activity as filed in PubChem.
bCat KO growth: beta-catenin-lacking colon tumor cell growth suppression. 1.5% of 140,000 active. HCT116 beta-catenin knockout viability, CellTiter-Glo, 60 h; hits give low values. AID 818. viability, % at 10 µM;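 active means viability at or under a set limit, the compound median less 4 SD, cut at about 6% in these data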;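 further: 0% = Hyamine 1622 control at 20 µM and 100% = untreated cell control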
PTEN del growth: growth suppressors of cells with PTEN tumor suppressor deletion | HCT116 PTEN-null viability, CellTiter-Glo, 60 h; hits give low values | viability, % at 10 µM | 1.2% of 140,000 active;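 active means viability at or below a set limit, 4 SD under the median of all tested compounds, cut at about 3.7% in these data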;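 further: PTEN knockout HCT116 line with beta catenin targeted HCT116 as companion control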
L major viab: Leishmania major promastigote growth inhibition; 9% of 200,000 active; inhibition, % at 10 µM; Leishmania major promastigotes, resazurin fluorescence viability; in the data active means inhibition above about 50%;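 further: promastigotes grown with compound for 44 hours at 28 °C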
TNAP act hiacc: increases human TNAP activity under high phosphate acceptor concentration. P05186. activation factor at 20 µM. purified TNAP, CDP-star luminescence, 1 M DEA, 30 min; hits give high values; 0 = EDTA background, 1 = DMSO-only activity. AID 1136. 200,000 tested, under 10 active;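 active means activation factor at least 2 at 20 µM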
Target sequence (P05186 whole entry, looked up): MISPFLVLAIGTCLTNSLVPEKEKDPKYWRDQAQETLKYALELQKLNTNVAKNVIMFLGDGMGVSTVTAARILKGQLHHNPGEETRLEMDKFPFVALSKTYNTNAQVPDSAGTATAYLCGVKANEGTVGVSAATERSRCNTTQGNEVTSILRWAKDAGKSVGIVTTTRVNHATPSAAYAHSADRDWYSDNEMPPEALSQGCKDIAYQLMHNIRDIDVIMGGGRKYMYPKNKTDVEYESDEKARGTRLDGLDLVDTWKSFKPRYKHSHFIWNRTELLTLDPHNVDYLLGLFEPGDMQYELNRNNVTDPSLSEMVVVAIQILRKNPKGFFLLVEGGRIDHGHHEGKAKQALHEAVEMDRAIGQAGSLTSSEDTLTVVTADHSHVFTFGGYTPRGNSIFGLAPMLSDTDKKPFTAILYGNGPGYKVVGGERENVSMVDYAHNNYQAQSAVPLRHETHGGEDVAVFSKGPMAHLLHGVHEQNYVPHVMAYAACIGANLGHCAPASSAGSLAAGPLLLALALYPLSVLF
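Control set: EDTA negative control, DMSO positive control / Assay system: human TNAP / Quantity: TNAP 1/800 final / Evaluation: TNAP activation factor scaled between EDTA and DMSO control wells / Measured by: luminescent substrate turnover signal / Compound dosing: one dose, 20 µM / Times: 30 min enzyme reaction at room temperature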
TNAP inh hiacc: blocks human TNAP under high phosphate acceptor concentration. P05186. purified TNAP, CDP-star luminescence, 1 M DEA. inhibition, % at 20 µM. 0.03% of 200,000 active;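 active means over 50% inhibition of tissue-nonspecific alkaline phosphatase at 20 µM in the single-dose screen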;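 further: plate controls were DMSO wells for no effect and EDTA-quenched wells as full inhibition for full effect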
TNAP inh no acc: blocks human TNAP activity with no phosphate acceptor present; 0.26% of 200,000 active; purified TNAP, CDP-star luminescence, 30 min; inhibition, % at 20 µM; AID 1012;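 active means tissue-nonspecific alkaline phosphatase inhibition above about 50% at 20 µM in the single-dose screen, limit read from the data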;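 further: 0% = DMSO negative control and 100% = EDTA positive control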
An asterisk follows results filed as active; / = not tested or not shown. A selection: hits, their analogues and other compounds. The true share with any hit is near 9.6%.

SMILES	bCat KO growth	PTEN del growth	L major viab	TNAP act hiacc	TNAP inh hiacc	TNAP inh no acc
Cc1ccccc1N=Nc1ccc(O)c2ncccc12	16	11	100*	0.9	12	4
S=C(NCCc1ccccc1)Nc1ccccc1Cl	86	88	68*	1	-1	-2
CCOc1cc(/C=N/n2cnnc2)ccc1OS(=O)(=O)c1ccccc1	/	/	69*	1.1	-8	-10
O=C(C1=C[C@@H](c2ccc(C(F)(F)F)cc2)C[C@@H](OCc2ccc(CO)cc2)O1)N1CCN(Cc2ccc3c(c2)OCO3)CC1	/	/	56*	1.1	-8	-9
CCOC(=O)c1c(C)n(C)c2ccc(OCC(O)CN3CCCCCC3)cc12 (stereo unspecified)	71	74	98*	1.1	-5	-14
Cc1ccc2[nH]c(=O)c(CN(Cc3nnnn3C3CCCC3)C3CCCCC3)cc2c1	73	93	49	1.1	-6	-15
Cc1cc(N2CCN(C)CC2)nc2ccc(NC(=S)N3CCN(c4ccc(F)cc4)CC3)cc12	/	/	100*	1	-4	-10
COc1ccc(Nc2nc(NCC3CCCO3)c3ccccc3n2)c(OC)c1 (stereo unspecified)	/	/	100*	1.1	-8	-4
CCCCOc1ccc(C(=O)CCN2CCOCC2)cc1	/	/	76*	1	-4	-5
CC(=O)Nc1ccc(S(=O)(=O)N2CCN(C(C)CCc3ccccc3)CC2)cc1 (stereo unspecified)	88	107	86*	1.1	-6	-10
COc1ccc(N/C(N)=N/c2nc(C)cc(C)n2)c(OC)c1	/	/	14	1	-3	-6
COc1ccc(-c2cn(-c3ccc(OC)cc3)c3[n+]2-c2ccccc2CC3)cc1	13	11	100*	1	-1	-8
Cc1ncsc1C(=O)N1N=C2/C(=C/c3ccc(N4CCOCC4)cc3)CCCC2C1c1ccc(N2CCOCC2)cc1 (stereo unspecified)	87	83	32	1	-5	-7
O=C(CCNc1cc(Cl)cc(Cl)c1)c1ccco1	12	55	10	1	0	-1
CCOc1ccc(-n2nc3c(=O)n(CCN4CCCCC4)nc(C)c3c2C)cc1	92	100	-7	1	-1	-7
Cc1sc(NC(=O)C2C3CCC(C3)C2C(=O)O)c(C(N)=O)c1-c1ccc(C(C)(C)C)cc1 (stereo unspecified)	91	81	57*	1	-1	-10
COc1ccccc1N1CCN(C(=O)N2CCOCC2)CC1	105	107	-4	1	0	0
CCN(CC)c1nc(=S)nc(NC(C)(C)C)[nH]1	98	95	95*	0.9	10	3
CCNc1nc(CSc2ccccc2)nc2sc(C)c(C)c12	61	66	39	1	-5	-19
CC(=O)c1ccccc1N(C(=O)c1ccco1)C(C(=O)NC1CCCC1)c1ccc(N2CCOCC2)cc1 (stereo unspecified)	/	/	-6	1	-4	-7
Cc1ccc(S(=O)(=O)Nc2ccnc3ccccc23)cc1	83	100	-1	1	0	-9
CCOc1cc(Cl)c(NC(C)=O)cc1OCC	98	94	-4	1.1	-7	-6
Cc1c(C(=O)Oc2cccc3cccnc23)oc2ccccc12	/	/	98*	1	-4	-8
Oc1cccc(-c2nc3c4c(ncn3n2)-c2ccccc2CC42CCCC2)c1	10	2.4*	49	1	-4	-9
CC(C)Cn1c(N)c(C(=O)COC(=O)c2ccc(O)cc2)c(=O)n(C)c1=O	/	/	-2	1	-3	-3
SMILES	bCat KO growth	PTEN del growth	L major viab	TNAP act hiacc	TNAP inh hiacc	TNAP inh no acc
COc1ccc(OC)c(CN2CCC(C(=O)N3CCN(c4ccccc4F)CC3)CC2)c1	86	79	-13	1.1	-10	-11
COc1cc2c(cc1OC)C(c1ccccc1)N(C(=O)CCl)CC2 (stereo unspecified)	1.9*	2.0*	99*	1	-1	4
CC(=O)c1ccc(N2CCN(C(=S)Nc3cccc(Cl)c3)CC2)cc1	88	90	57*	1.1	-6	-2
CCOC(=O)Cc1c(C)nc2c(-c3ccc(Cl)cc3)c(C)[nH]n2c1=O	39	42	95*	1	0	10
COc1ccc(/C=C/C(=O)c2ccc(NC3=NCCCS3)cc2)cc1OC	/	/	100*	1	1	3
CCOc1cc(/C=N/N=C(\N)c2nonc2N)cc(Br)c1OCc1cccc2ccccc12	23	10	1	1	-5	-4
Cc1ccc2nc(NNC(=O)c3ccc4c(c3)OCCO4)sc2c1	83	65	-11	1	-1	-146
CC1=NCCN1S(=O)(=O)c1cc([N+](=O)[O-])ccc1Cl	/	/	10	1	-1	-3
CN(C)CCCN(C(=O)c1cccs1)c1nc(-c2ccccc2)cs1	72	72	100*	1	-4	-9
CCCCCC(=O)Nc1nc(C)c(-c2csc(Nc3cc(OC)ccc3OC)n2)s1	64	57	51*	1	-5	3
CNC(=O)C12CC3CC(CC(Cl)(C3)C1)C2	99	93	-3	1	0	-23
O=S(=O)(NC1c2cccc3cccc(c23)C1N1CCN(CCO)CC1)c1ccccc1 (stereo unspecified)	14	14	71*	1.1	-7	-8
Cc1ccc(CN2CC(C(=O)Nc3ccc4c(C)cc(=O)oc4c3)CC2=O)cc1 (stereo unspecified)	86	81	4	1	-3	-13
O=C1CSC(=Nc2ccccc2[N+](=O)[O-])N1	/	/	3	1	-5	6
Cc1cc(C(=O)Nc2ccc(S(=O)(=O)N3CCCC3)cc2)cs1	67	68	73*	1	-5	-13
O=C(COC(=O)C1CC1)NC(=O)NCc1ccccc1	/	/	-8	1	-3	-12
CCN(Cc1ccncc1)Cc1cn[nH]c1-c1cc(OC)c(OC)c(OC)c1	/	/	2	1.1	-7	-12
CC(Sc1nc2cc(Cl)ccc2s1)C(=O)Nc1cccc(S(=O)(=O)N2CCOCC2)c1 (stereo unspecified)	75	79	62*	1	-5	-4
O=[N+]([O-])c1cccc(CNC2CCCCCC2)c1	/	/	86*	1	-4	-6
Cc1cc(=O)[nH]c(N/N=C/c2ccccn2)n1	11	13	99*	1	-1	-72
COCCCNC(=O)C(=O)C1C(=O)Nc2ccccc21 (stereo unspecified)	/	/	-9	1	-4	-7
COc1ccc(-c2csc(NC(=O)COc3ccc(N(C)S(=O)(=O)c4ccc(C)cc4)cc3)n2)cc1	74	69	95*	1	-2	-28
